Experimental data: the M2OR odorant receptor database

Tests used:
Settings in all cases: stereoisomer not certain
UniProt Q8VFP5 = molecular target: T1, UniProt Q8VFP5
T1 sequence (whole entry): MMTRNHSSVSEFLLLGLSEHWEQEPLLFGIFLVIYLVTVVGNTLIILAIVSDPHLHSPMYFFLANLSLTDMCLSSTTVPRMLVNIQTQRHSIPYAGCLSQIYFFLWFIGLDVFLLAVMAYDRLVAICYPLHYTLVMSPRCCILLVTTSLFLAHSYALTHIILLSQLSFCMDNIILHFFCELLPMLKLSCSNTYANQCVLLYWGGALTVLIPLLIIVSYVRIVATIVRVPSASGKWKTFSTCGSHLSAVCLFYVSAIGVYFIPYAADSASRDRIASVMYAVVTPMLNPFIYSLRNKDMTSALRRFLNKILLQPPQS
How it was run: (§1)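 Each entry records the cell line, G-protein, co-transfected protein and tags used. Methods varied with the source, often transient luciferase assays in mammalian cell lines. A receptor–molecule pair is called responsive (active) if the original authors judged its signal statistically different from baseline and non-responsive (inactive) otherwise.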

UniProt Q8VG01 = molecular target: T2, UniProt Q8VG01
T2 sequence (whole entry): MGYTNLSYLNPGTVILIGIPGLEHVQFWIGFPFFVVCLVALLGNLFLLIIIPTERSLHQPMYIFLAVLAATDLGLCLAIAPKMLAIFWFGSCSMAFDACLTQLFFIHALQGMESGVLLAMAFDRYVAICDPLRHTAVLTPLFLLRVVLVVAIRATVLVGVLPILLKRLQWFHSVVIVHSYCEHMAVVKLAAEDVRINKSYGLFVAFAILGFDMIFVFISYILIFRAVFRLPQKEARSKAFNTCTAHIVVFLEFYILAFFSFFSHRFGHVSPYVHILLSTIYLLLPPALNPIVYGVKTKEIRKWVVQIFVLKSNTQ
How it was run: as §1

UniProt Q8VG27 = molecular target: T3, UniProt Q8VG27
T3 sequence (whole entry): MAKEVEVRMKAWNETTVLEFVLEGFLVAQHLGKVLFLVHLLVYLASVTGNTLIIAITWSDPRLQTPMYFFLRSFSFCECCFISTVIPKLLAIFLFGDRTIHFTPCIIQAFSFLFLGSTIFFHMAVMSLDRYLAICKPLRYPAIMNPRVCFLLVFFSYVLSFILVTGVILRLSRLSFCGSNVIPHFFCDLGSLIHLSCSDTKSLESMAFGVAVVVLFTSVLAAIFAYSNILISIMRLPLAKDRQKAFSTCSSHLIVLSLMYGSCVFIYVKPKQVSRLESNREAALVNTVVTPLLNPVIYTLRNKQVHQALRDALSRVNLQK
How it was run: as §1

UniProt Q8VG53 = molecular target: T4, UniProt Q8VG53
T4 sequence (whole entry): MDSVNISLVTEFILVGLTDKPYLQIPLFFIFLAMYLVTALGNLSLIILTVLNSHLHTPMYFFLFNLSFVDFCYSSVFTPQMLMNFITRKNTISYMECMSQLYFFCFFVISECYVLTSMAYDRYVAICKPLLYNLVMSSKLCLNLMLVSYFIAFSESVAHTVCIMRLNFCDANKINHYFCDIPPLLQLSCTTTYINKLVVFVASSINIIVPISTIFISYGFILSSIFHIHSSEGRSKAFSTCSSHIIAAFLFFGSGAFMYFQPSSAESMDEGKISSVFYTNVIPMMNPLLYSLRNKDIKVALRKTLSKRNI
How it was run: as §1

UniProt Q8VG64 = molecular target: T5, UniProt Q8VG64
T5 sequence (whole entry): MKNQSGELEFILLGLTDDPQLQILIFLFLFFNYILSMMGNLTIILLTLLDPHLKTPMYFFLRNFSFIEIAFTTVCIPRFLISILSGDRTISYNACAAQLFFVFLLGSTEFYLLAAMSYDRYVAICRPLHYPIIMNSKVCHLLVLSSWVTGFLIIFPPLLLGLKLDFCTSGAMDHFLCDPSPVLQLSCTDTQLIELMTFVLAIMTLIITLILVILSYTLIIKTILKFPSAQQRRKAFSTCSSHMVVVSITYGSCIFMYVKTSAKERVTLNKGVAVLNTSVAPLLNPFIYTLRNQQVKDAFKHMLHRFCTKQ
How it was run: as §1

UniProt Q8VGB9 = molecular target: T6, UniProt Q8VGB9
T6 sequence (whole entry): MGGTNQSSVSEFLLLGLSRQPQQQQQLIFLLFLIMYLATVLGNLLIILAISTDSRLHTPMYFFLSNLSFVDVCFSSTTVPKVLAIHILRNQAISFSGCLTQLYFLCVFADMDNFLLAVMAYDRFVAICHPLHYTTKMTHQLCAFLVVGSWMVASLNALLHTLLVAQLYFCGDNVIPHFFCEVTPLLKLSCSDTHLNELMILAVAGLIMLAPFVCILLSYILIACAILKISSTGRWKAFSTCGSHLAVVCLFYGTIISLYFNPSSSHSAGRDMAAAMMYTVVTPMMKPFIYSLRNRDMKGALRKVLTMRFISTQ
How it was run: as §1

| Structure (SMILES) | odorant receptor agonist call (UniProt Q8VFP5) | odorant receptor agonist call (UniProt Q8VG01) | odorant receptor agonist call (UniProt Q8VG27) | odorant receptor agonist call (UniProt Q8VG53) | odorant receptor agonist call (UniProt Q8VG64) | odorant receptor agonist call (UniProt Q8VGB9) |
| --- | --- | --- | --- | --- | --- | --- |
| CC=Cc1ccc(OC)cc1 | inactive | inactive | inactive | inactive | inactive | inactive |
| CSSSC | inactive | inactive | inactive | inactive | inactive | inactive |
| COc1nccnc1C(C)C | inactive | inactive | inactive | inactive | inactive | inactive |
| C=CC(=C)CCC=C(C)C | inactive | inactive | inactive | inactive | inactive | inactive |
| CCCCCC(C=O)=Cc1ccccc1 | inactive | inactive | inactive | inactive | inactive | inactive |
| CCSSCC | inactive | inactive | inactive | inactive | inactive | inactive |
| CCCCCOC(=O)CCC | inactive | inactive | inactive | inactive | inactive | inactive |
| CCCCCC(=Cc1ccccc1)C(OC)OC | inactive | inactive | inactive | inactive | inactive | inactive |
| CCc1ccc(O)cc1 | inactive | inactive | inactive | inactive | inactive | inactive |
| CCC(C)c1nccnc1OC (stereo unspecified) | inactive | inactive | inactive | inactive | inactive | inactive |
| CC(=O)C1(C)CC2=C(CCCC2(C)C)CC1C (stereo unspecified) | inactive | inactive | inactive | inactive | inactive | inactive |
| OCCc1ccccc1 | inactive | inactive | inactive | inactive | inactive | inactive |
| CCCCCCC(=O)OCCCC | inactive | active | inactive | inactive | inactive | inactive |
| CCCCCCCCCCCO | inactive | inactive | inactive | inactive | inactive | inactive |
| Cc1ccc(C(C)C)c(O)c1 | inactive | inactive | inactive | inactive | inactive | inactive |
| C=CC(C)=CCC=C(C)CCC=C(C)C | inactive | inactive | inactive | inactive | inactive | inactive |
